According to ChEMBL document CHEMBL3769301, “Novel cis-selective and non-epimerisable C3 hydroxy azapodophyllotoxins targeting microtubules in cancer cells” (Eur J Med Chem, 2016):
The source made the active and inactive calls. The rule behind the calls is not given here.

What was measured:
Format in all cases: cell-based
MCF7 [1] = assay: Induction of microtubule cytoskeleton destabilization in human MCF7 cells assessed as pyknosis at 250 nM after 6 hrs by Hoechst 33342 staining-based confocal fluorescence microscopy
In short: (§1)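 MCF-7 cells in RPMI 1640 with 10% FBS were grown on glass coverslips for 42 h to 70–80% confluency. They were exposed to 250 nM compound or 0.01% DMSO for 6 h, then fixed in methanol at −20 °C for 10 min. Staining used anti-α-tubulin (1:2000) with Alexa488 secondary (1:400) and Hoechst 33342 (1 μg/ml), imaged by confocal microscopy (63x oil). There were three independent experiments, each in duplicate.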

MCF7 [2] = assay: Induction of microtubule cytoskeleton destabilization in human MCF7 cells assessed as nuclear atypia at 250 nM after 6 hrs by Hoechst 33342 staining-based confocal fluorescence microscopy; in short: as §1
MCF7 [3] = assay: Induction of microtubule cytoskeleton destabilization in human MCF7 cells assessed as accumulation of binucleate cells at 250 nM after 6 hrs by Hoechst 33342 staining-based confocal fluorescence microscopy; in short: as §1
MCF7 [4] = assay: Induction of microtubule cytoskeleton destabilization in human MCF7 cells assessed as abberation in spindle morphology and polarity at 250 nM after 6 hrs by Hoechst 33342 staining-based confocal fluorescence microscopy; in short: as §1
MCF7 [5] = assay: Inhibition of microtubule cytoskeleton polymerization in human MCF7 cells assessed as repolymerization at 250 nM cells preincubated on ice followed rewarmed to 37 degC in presence of compound for 30 mins by Hoechst 33342 staining-based confocal fluorescence microscopy
In short: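 No pre-treatment: after 42 h on coverslips, MCF-7 cells were held on ice for 30 min to depolymerise microtubules. A cold control set was fixed at once; the rest were rewarmed for 30 min at 37 °C/5% CO2 with 250 nM compound or 0.01% DMSO. All were fixed in methanol at −20 °C, stained for α-tubulin and Hoechst, and examined by confocal imaging. There were three independent experiments.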

MCF7 [6] = assay: Inhibition of microtubule cytoskeleton polymerization in human MCF7 cells assessed as repolymerization at 250 nM pretreated for 6 hrs followed by incubation for 30 mins on ice then rewarmed to 37 degC for 30 mins by Hoechst 33342 staining-based confocal fluorescence microscopy
In short: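 Pre-treatment: MCF-7 cells on coverslips were exposed to 250 nM compound or 0.01% DMSO for 6 h, then held at 4 °C on ice for 30 min. One set was fixed after cold depolymerisation; the others were returned to 37 °C/5% CO2 for 30 min to repolymerise. Cells were fixed in −20 °C methanol, stained for α-tubulin and Hoechst, and imaged by confocal microscopy. There were three independent experiments.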

MCF7 [7] = assay: Induction of microtubule cytoskeleton destabilization in human MCF7 cells assessed as uncongressed/misaligned chromosomes at 250 nM after 6 hrs by Hoechst 33342 staining-based confocal fluorescence microscopy; in short: as §1
MCF7 [8] = assay: Induction of microtubule cytoskeleton destabilization in human MCF7 cells assessed as shorter and more disorderd microtubule at 250 nM after 6 hrs by Hoechst 33342 staining-based confocal fluorescence microscopy; in short: as §1

| Structure (SMILES) | Activity (MCF7 [1]) | Activity (MCF7 [2]) | Activity (MCF7 [3]) | Activity (MCF7 [4]) | inhibition (MCF7 [5]) | inhibition (MCF7 [6]) | Activity (MCF7 [7]) | Activity (MCF7 [8]) |
| --- | --- | --- | --- | --- | --- | --- | --- | --- |
| COc1cc([C@@H]2c3cc4c(cc3[C@H](O)[C@H]3COC(=O)[C@H]23)OCO4)cc(OC)c1OC | Active | Active |  |  |  |  |  |  |
| O=C1OC[C@]2(O)Nc3c(c4cccnc4c4ncccc34)[C@@H](c3ccccc3C(F)(F)F)[C@@H]12 (mixture of isomers) | Active | Active | Active | Active | inactive | inactive | Active | Active |
| O=C1OC[C@]2(O)Nc3c(c4cccnc4c4ncccc34)[C@@H](c3ccccc3OC(F)(F)F)[C@H]12 (mixture of isomers) | Active | Active | Active | Active | inactive | inactive | Active | Active |
